Assay results reported in ChEMBL document CHEMBL1154031, “Glycolipid ester-type heterodimers from Ipomoea tyrianthina and their pharmacological activity” (Bioorg Med Chem Lett, 2009).
pIC50: −log10 of the molar value. ≈ marks a conversion by molar mass, not a printed value. Calls of active or inactive are those of the source. The rule behind the calls is not given here.

Columns and labels:
Aorta [1] = assay: Vasorelaxation activity in Wistar rat endothelium-removed thoracic aortic ring assessed as inhibition of noradrenaline-induced contraction; assay type: functional, tissue-based
Summary of the method: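 Endothelium removed from the rings, confirmed by absence of relaxation to carbachol 1 uM. Rings held at 3 g in oxygenated Krebs (37 °C, pH 7.4) and precontracted with noradrenaline 0.3 uM. Cumulative concentration-response curves recorded isometrically. Relaxation calculated by comparing tone before and after compound addition.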

Brain [2] = assay: Increase in GABA release in mouse cortical brain slice at 20 ug/mL after 30 seconds; assay type: functional, tissue-based
Summary of the method: (§1)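 Anterior cortex slices (250-300 um) cut by hand after decapitation, held at 4 °C in oxygenated modified Krebs-Ringer (pH 7.4) with amino-oxyacetic acid 10.0 uM, then 10 min in basal medium at 37 °C. Compound at a final 20.0 ug/mL; aliquots sampled at 0.5-3.0 min. GABA and glutamate measured by HPLC after O-phthaldialdehyde derivatization and expressed per mg slice protein. Untreated control; mean ± SEM, 3 independent experiments.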

[3] = system: Mycobacterium tuberculosis; assay: Antimycobacterial activity against Mycobacterium tuberculosis by microplate blue alamar assay; assay type: functional
Summary of the method: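 Modified microplate Alamar Blue assay (MABA) against M. tuberculosis. Pure compounds tested over 100.00 to 3.13 µg/mL. Activity recorded as the minimal inhibitory concentration (MIC).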

Brain [4] = assay: Increase in GABA release in mouse cortical brain slice at 20 ug/mL upto 180 seconds; assay type: functional, tissue-based; summary of the method: as §1
Brain [5] = assay: Increase in glutamic acid release in mouse cortical brain slice assessed per mg of protein at 20 ug/mL upto 180 seconds; assay type: functional; summary of the method: as §1
Aorta [6] = assay: Vasorelaxation activity in Wistar rat endothelium-intact thoracic aortic ring assessed as inhibition of noradrenaline-induced contraction; assay type: functional, tissue-based
Summary of the method: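 Thoracic aortic rings (3-5 mm) with endothelium intact, held at 3 g tension in Krebs solution at 37 °C, pH 7.4, gassed O2/CO2 19:1. Isometric tension recorded. Rings precontracted with noradrenaline 0.3 uM, then given cumulative concentrations. Relaxation taken from tone before and after addition. Vehicle and positive control run in parallel.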

SMILES | Activity (Aorta [1]) | Activity (Brain [2]) | MIC [3] [µg/mL] | Activity (Brain [4]) | Activity (Brain [5]) [pmol] | pIC50 (Aorta [6]) | Emax (Aorta [6]) [%]
CCCCCC1CCCCCCCCCC(=O)O[C@@H]2[C@@H](O[C@@H]3O[C@@H](C)[C@H](OC(=O)CCCCCCCCC[C@@H](CCCCC)O[C@@H]4O[C@H](C)[C@@H](O)[C@H](O)[C@H]4O[C@@H]4O[C@H](CO)[C@@H](O)[C@H](O)[C@H]4O[C@@H]4O[C@@H](C)[C@H](O[C@@H]5O[C@H](C)[C@@H](O)[C@H](O)[C@H]5O)C(O)C4OC(=O)CCC)[C@@H](O)[C@@H]3O)[C@H](C)O[C@@H](O[C@H]3[C@H](O[C@H]4[C@H](O1)O[C@H](C)[C@@H](O)[C@@H]4O)O[C@H](COC(=O)C(C)C(C)O)[C@@H](O)[C@@H]3O)[C@@H]2OC(=O)C(C)C(C)O (stereo partly drawn) [TYRIANTHIN B] | inactive | Active | 100 (≈ 50.5 µM) | inactive | 180 | 6.85 | 
CCCCCC1CCCCCCCCCC(=O)O[C@@H]2[C@@H](O[C@@H]3O[C@@H](C)[C@H](OC(=O)CCCCCCCCC[C@@H](CCCCC)O[C@@H]4O[C@H](C)[C@@H](O)[C@H](O)[C@H]4O[C@@H]4O[C@H](CO)[C@@H](O)[C@H](O)[C@H]4O[C@@H]4O[C@@H](C)[C@H](O[C@@H]5O[C@H](C)[C@@H](OC(=O)C(C)CC)[C@H](O)[C@H]5O)C(O)C4OC(=O)C(C)C(C)O)[C@@H](O)[C@@H]3O)[C@H](C)O[C@@H](O[C@H]3[C@H](O[C@H]4[C@H](O1)O[C@H](C)[C@@H](O)[C@@H]4O)O[C@H](COC(=O)C(C)C(C)O)[C@@H](O)[C@@H]3O)[C@@H]2OC(=O)C(C)C(C)O (stereo partly drawn) [TYRIANTHIN A] | inactive | Active | 100 (≈ 47.7 µM) | Active | 100 | 6.62 | 81.8
